Among the data in ChEMBL document CHEMBL4765483 (J Med Chem, 2021) are inhibition values, retold here.

The structures appear in SMILES notation.

What all share (conditions): Cell membrane
Assay [1] has as its target Adenosine receptor A2a (Homo sapiens) (UniProt P29274). Nature of the assay: Displacement of [3H]ZM2421385 from adenosine A2A receptor expressed in human HeLa cell membranes at 1 uM incubated for 30 mins by scintillation counting method. For orientation: Loss of bound radioactivity is the signal in a displacement assay; it reports binding, not function.
In assay [2] the target is T1, Adenosine receptor A1 (Homo sapiens) (UniProt P30542).
T1 sequence (whole entry): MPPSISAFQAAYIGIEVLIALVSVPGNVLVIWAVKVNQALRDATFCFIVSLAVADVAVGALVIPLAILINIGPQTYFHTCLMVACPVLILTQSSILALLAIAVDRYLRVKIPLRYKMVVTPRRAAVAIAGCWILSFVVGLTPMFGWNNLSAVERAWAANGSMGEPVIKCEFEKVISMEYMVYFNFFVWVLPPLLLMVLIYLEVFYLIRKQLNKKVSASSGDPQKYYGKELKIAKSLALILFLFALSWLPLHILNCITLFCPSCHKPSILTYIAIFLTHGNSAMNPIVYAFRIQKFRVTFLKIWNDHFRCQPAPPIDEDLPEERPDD
The experiment in a line: Displacement of [3H]DPCPX from human adenosine A1 receptor expressed in CHO cell membranes at 1 uM incubated for 60 mins by scintillation counting method.

The target of assay [3] is T2, Adenosine receptor A2b (Homo sapiens) (UniProt P29275).
T2 sequence (whole entry): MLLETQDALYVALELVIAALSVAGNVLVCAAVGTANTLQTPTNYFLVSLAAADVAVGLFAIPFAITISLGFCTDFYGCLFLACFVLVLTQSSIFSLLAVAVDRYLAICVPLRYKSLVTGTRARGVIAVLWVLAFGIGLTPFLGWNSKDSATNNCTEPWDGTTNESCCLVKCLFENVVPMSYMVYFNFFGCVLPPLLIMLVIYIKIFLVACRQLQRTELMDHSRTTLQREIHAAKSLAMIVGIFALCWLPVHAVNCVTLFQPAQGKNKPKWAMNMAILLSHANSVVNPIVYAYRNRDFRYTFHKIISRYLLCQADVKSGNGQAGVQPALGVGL
Nature of the assay: Displacement of [3H]DPCPX from human adenosine A2B receptor expressed in HEK293 cell membranes at 1 uM incubated for 30 mins by scintillation counting method.

The target of assay [4] is T3, Adenosine receptor A3 (Homo sapiens) (UniProt P0DMS8).
T3 sequence (whole entry): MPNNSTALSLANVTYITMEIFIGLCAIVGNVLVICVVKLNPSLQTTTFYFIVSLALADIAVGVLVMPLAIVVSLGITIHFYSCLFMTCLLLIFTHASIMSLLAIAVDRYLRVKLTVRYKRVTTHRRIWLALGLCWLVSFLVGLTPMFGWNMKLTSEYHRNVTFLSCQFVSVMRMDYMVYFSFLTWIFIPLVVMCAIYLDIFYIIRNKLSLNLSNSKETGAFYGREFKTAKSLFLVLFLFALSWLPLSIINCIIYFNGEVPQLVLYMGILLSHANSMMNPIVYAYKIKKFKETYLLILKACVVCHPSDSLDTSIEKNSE
Nature of the assay: Displacement of [3H]NECA from adenosine A3 receptor expressed in human HeLa cell membranes at 1 uM incubated for 180 mins by scintillation counting method. In short, it runs like this:
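hA3AR in HeLa membranes (3 pmol/mg protein) with 10 nM [3H]NECA (KD 8.7 nM); nonspecific binding with 100 μM R-PIA; incubated 180 min at 25 °C, washed, filtered, radioactivity counted.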

Adenosine receptor A2a (Homo sapiens), sequence (P29274 whole entry): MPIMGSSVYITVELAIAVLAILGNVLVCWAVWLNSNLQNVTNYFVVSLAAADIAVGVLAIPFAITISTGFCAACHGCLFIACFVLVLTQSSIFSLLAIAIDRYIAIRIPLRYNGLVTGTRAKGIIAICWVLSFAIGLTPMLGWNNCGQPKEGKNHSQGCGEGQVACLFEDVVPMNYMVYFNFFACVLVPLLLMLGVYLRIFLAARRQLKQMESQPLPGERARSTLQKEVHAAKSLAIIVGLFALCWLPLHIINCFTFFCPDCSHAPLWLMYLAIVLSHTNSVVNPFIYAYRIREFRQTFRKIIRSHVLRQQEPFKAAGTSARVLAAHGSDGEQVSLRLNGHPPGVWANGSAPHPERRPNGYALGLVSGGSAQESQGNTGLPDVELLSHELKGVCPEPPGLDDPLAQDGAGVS

For orientation: inhibition means the drop in the measured response relative to a control, in per cent. Read a high inhibition as a response far below the control. `CCC(CC)OC(=O)C1=C(C)NC(=O)NC1c1ccsc1` (racemic): the inhibition in assay [1] was determined as 1%; in assay [2], 22%; in assay [3], 26%; in assay [4], 6%.

For the molecule `CCCOC(=O)C1=C(C)NC(=S)NC1c1cccs1` (racemic), the inhibition in assay [1] was determined as 1%; in assay [2], 7%; in assay [3], 3%; in assay [4], 10%.

Turning to `CC1=C(C(=O)CC(C)C)C(c2cccs2)NC(=O)N1` (racemic), the inhibition in assay [1] came to 1%; in assay [2], 19%; in assay [3] (filed as antagonist), 43%; in assay [4], 18%.

As for `CCOP(=O)(OCC)C1=C(C)NC(=O)NC1c1ccoc1` (racemic), the inhibition stood at 8% in assay [1], 1% in assay [2], 3% in assay [3] and 2% in assay [4].

For `CC1=C(C(=O)OC2CCCC2)C(c2cccs2)NC(=O)N1` (racemic), the inhibition was determined as 20% in assay [1], 9% in assay [2], 1% in assay [3] and 1% in assay [4].

Regarding `CCOC(=O)C1=C(C)N(C)C(=O)NC1c1ccco1` (racemic), the inhibition in assay [1] was 1%.

As to `CC1=C(c2ncc(C)o2)C(c2cccs2)NC(=O)N1` (racemic), the inhibition turned out to be 7% in assay [1], 21% in assay [2], 45% in assay [3] (filed as antagonist) and 1% in assay [4].

Turning to `CC1=C(C(=O)OC(C)(C)C)C(c2cccs2)NC(=O)N1` (racemic), the inhibition in assay [1] turned out to be 10%; in assay [2], 26%; in assay [3], 38%; in assay [4], 7%.

As to `COC(=O)C1=C(C)NC(=O)NC1c1ccoc1` (racemic), the inhibition in assay [1] turned out to be 3%; in assay [2] it was 8%; in assay [3] (filed as antagonist), 42%; in assay [4], 2%.

For `CC1=C(C(=O)OCC(C)C)C(c2ccco2)NC(=S)N1` (racemic), the inhibition in assay [1] was 30%; in assay [2], 7%; in assay [3], 18%; in assay [4], 10%.

As for `CCN(CC)C(=O)C1=C(C)NC(=O)NC1c1ccco1` (racemic), the inhibition turned out to be 9% in assay [1], 11% in assay [2], 31% in assay [3] and 19% in assay [4].

As for `CCC(CC)OC(=O)C1=C(C)NC(=O)NC1c1cccs1` (racemic), the inhibition came out at 4% in assay [1], 13% in assay [2], 6% in assay [3] and 1% in assay [4].

For the molecule `CCNC(=O)C1=C(C)NC(=O)NC1c1cccs1` (racemic), the inhibition in assay [1] worked out at 1%; in assay [2], 1%; in assay [3], 1%; in assay [4], 4%.

Consider `CC1=C(C(=O)OC(C)(C)C)C(c2ccsc2)NC(=O)N1` (racemic), for which the inhibition in assay [1] worked out at 5%; in assay [2], 15%; in assay [3] (filed as antagonist) it was 47%; in assay [4], 1%.

Regarding `CCC(CC)OC(=O)C1=C(C)NC(=O)NC1c1ccco1` (racemic), the inhibition in assay [1] was 3%; in assay [2], 2%; in assay [3] it was 35%; in assay [4], 1%.

For `CC1=C(C(=O)C2CC2)C(c2ccoc2)NC(=O)N1` (racemic), the inhibition in assay [1] was found to be 1%; in assay [2], 1%; in assay [3], 10%; in assay [4], 16%.

With `CC1=C(C(=O)SC(C)C)C(c2ccsc2)NC(=O)N1` (racemic), the inhibition in assay [1] turned out to be 2%; in assay [2] it was 24%; in assay [3], 14%; in assay [4], 1%.

On to `CCOP(=O)(OCC)C1=C(C)NC(=O)NC1c1ccco1` (racemic), for which the inhibition in assay [1] worked out at 4%; in assay [2], 3%; in assay [3] it was 2%; in assay [4] it was 4%.

In assay [4], `CC1=C(C(=O)OC(C)C)C(c2cccs2)NC(=O)N1C` (racemic) came in with an inhibition of 17%.

Take `CC1=C(C(=O)OCc2ccccc2)C(c2ccsc2)NC(=O)N1` (racemic): the inhibition in assay [1] was 21%; in assay [2], 57%; in assay [3] (filed as antagonist), 44%; in assay [4], 25%.

Regarding `COC(=O)C1=C(C)NC(=O)NC1c1cccs1` (racemic), the inhibition was determined as 1% in assay [1], 6% in assay [2], 19% in assay [3] and 3% in assay [4].

Take `CC1=C(C(=O)NC(C)C)C(c2cccs2)NC(=O)N1` (racemic): the inhibition is 22% in assay [1], 2% in assay [2], 40% in assay [3] (filed as antagonist) and 1% in assay [4].

For the molecule `CC1=C(C(=O)OC2CCCCC2)C(c2ccco2)NC(=O)N1` (racemic), the inhibition is 5% in assay [1], 1% in assay [2], 1% in assay [3] and 4% in assay [4].

As to `COC(=O)C1=C(C)NC(=S)NC1c1ccoc1` (racemic), the inhibition in assay [1] is 1%; in assay [2], 25%; in assay [3] (filed as antagonist), 48%; in assay [4] it was 3%.

For `CCCC(=O)C1=C(C)NC(=O)NC1c1ccsc1` (racemic), the inhibition in assay [1] turned out to be 11%; in assay [2], 6%; in assay [3], 9%; in assay [4], 1%.

Consider `CCOC(=O)C1=C(C)N(C)C(=O)NC1c1ccsc1` (racemic), for which the values for the inhibition in assay [1], in assay [2] and in assay [3] (filed as antagonist) were 23%, 32% and 53%, respectively.

Take `CCCOC(=O)C1=C(C)NC(=S)NC1c1ccco1` (racemic): the inhibition was found to be 2% in assay [1], 1% in assay [2], 46% in assay [3] (filed as antagonist) and 1% in assay [4].

Turning to `CC1=C(C(=O)OCc2ccccc2)C(c2cccs2)NC(=O)N1C` (racemic), the inhibition in assay [1] came to 3%; in assay [2], 50%; in assay [3] (filed as antagonist), 50%; in assay [4], 18%.

On to `CC1=C(C(=O)C2CC2)C(c2cccs2)NC(=O)N1` (racemic), for which the inhibition in assay [1] was found to be 1%; in assay [2] it was 1%; in assay [3], 1%; in assay [4], 15%.

Consider `CCCOC(=O)C1=C(C)NC(=S)NC1c1ccoc1` (racemic), for which the inhibition was 2% in assay [1], 4% in assay [2], 45% in assay [3] (filed as antagonist) and 3% in assay [4].

As for `CC1=C(C(=O)OC(C)(C)C)C(c2ccsc2)NC(=S)N1` (racemic), the inhibition in assay [1] came out at 22%; in assay [2] it was 16%; in assay [3] it was 26%; in assay [4], 16%.

As for `CCCC(=O)C1=C(C)NC(=O)NC1c1ccoc1` (racemic), the inhibition in assay [1] came to 2%; in assay [2] it was 1%; in assay [3], 22%; in assay [4] it was 2%.

`CC1=C(C(N)=O)C(c2ccoc2)NC(=O)N1` (racemic): the inhibition in assay [1] came out at 3%; in assay [2], 1%; in assay [3], 6%; in assay [4], 2%.

As for `CC1=C(C(=O)OC(C)C)C(c2ccsc2)NC(=O)N1C` (racemic), the inhibition in assay [1] was determined as 22%; in assay [2], 35%; in assay [3] (filed as antagonist) it was 51%.

Regarding `CC1=C(C(=O)OC(C)C)C(c2ccoc2)NC(=O)N1C` (racemic), in assay [3], the inhibition is 37%.

In assay [3] (filed as antagonist), `CCOC(=O)C1=C(C)NC(=O)NC1c1cccs1` (racemic) had an inhibition of 41%.

`CCCOC(=O)C1=C(C)NC(=O)NC1c1ccco1` (racemic) gave an inhibition in assay [4] of 3%.

As to `CC1=C(C(=O)OC(C)C)C(c2ccco2)NC(=O)N1C` (racemic), in assay [1], the inhibition came to 37%.

As to `CCOC(=O)C1=C(C)N(C)C(=O)NC1c1cccs1` (racemic), the results for the inhibition in assay [1], in assay [2] and in assay [4] were 1%, 1% and 2%, respectively.
